This is an account of results in ChEMBL document CHEMBL5532752, “Integrating a quinone substructure into histone deacetylase inhibitors to cope with Alzheimer's disease and cancer” (RSC Med Chem, 2024).

pIC50: −log10 of the molar value.

Holding throughout (assay type): functional
Test [1] has as its system SH-SY5Y. Put plainly: Cytotoxicity against human SH-SY5Y cells assessed as reduction in cell viability incubated for 24 hrs by MUH reagent based spectrophotometric analysis.
Test [2] has as its system SH-SY5Y. Put plainly: Cytotoxicity against human SH-SY5Y cells assessed as reduction in cell viability incubated for 48 hrs by MUH reagent based spectrophotometric analysis.
Test [3] concerns SH-SY5Y. Put plainly: Cytotoxicity against human SH-SY5Y cells assessed as reduction in cell viability incubated for 72 hrs by MUH reagent based spectrophotometric analysis. In a few lines: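 SH-SY5Y in DMEM/10% FBS seeded 0.75 × 10⁴ cells/well, after 24 h treated with 0.1–100 μM for 24, 48 or 72 h. Washed, incubated with MUH 0.01 mg/mL in PBS 30 min at 37 °C in the dark; fluorescence ex 330/em 450 nm, normalized to untreated cells. IC50 by nonlinear regression, log(inhibitor) vs normalized response.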

For the compound `O=C(CCCCCNC1=CC(=O)c2ccccc2C1=O)NO`, the negative logarithm of the IC50 (pIC50) (usually −log10 of the IC50, conventionally taken in molar units) was 4.10 in the test on SH-SY5Y [1], 4.57 with SH-SY5Y [2] and 4.65 with SH-SY5Y [3].
For `CC1=C(NCc2ccc(C(=O)NO)cc2)C(=O)c2ccccc2C1=O` the same measures were 4.41, 4.70 and 4.85.
For `O=C(NO)c1ccc(CNC2=CC(=O)c3ccccc3C2=O)cc1`, the results for the negative-log IC50 (pIC50) with SH-SY5Y [1], in the test on SH-SY5Y [2] and in the test with SH-SY5Y [3] were 4.41, 5.06 and 5.11, respectively.
For `Nc1ccccc1NC(=O)c1ccc(CNC2=CC(=O)c3ccccc3C2=O)cc1` the same measures were 4.23, 5.07 and 5.35.
For `CC1=C(NCCCCCC(=O)NO)C(=O)c2ccccc2C1=O` the same measures were 3.75, 4.07 and 4.28.
For `O=C(CS)NCCCCNC1=CC(=O)c2ccccc2C1=O` the same measures were under 4.00, under 4.00 and under 4.00.
